The values that follow come from ChEMBL document CHEMBL3872230, “Inhibition of the enzymes in the leukotriene and prostaglandin pathways in inflammation by 3-aryl isocoumarins” (Eur J Med Chem, 2016).

In data set [1] the test system is HeLa. The data set is described as follows: Inhibition of mPGES1 mRNA expression in human HeLa cells at 5 uM by RT-PCR method. It is filed as functional, cell-based. An outline of the steps: (§1)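 Real-time PCR on treated HeLa cells. mRNA levels were normalized to untreated cells and to β-actin, and significance was assessed by 2-way ANOVA.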
The test system of data set [2] is HeLa. The data set is described as follows: Inhibition of COX-2 mRNA expression in human HeLa cells at 5 uM by RT-PCR method. It counts as functional, cell-based. An outline of the steps: as §1
Data set [3] in a line: Cytotoxicity against human HeLa cells assessed as cell proliferation at 50 uM after 24 hrs by MTT assay. It is filed as toxicity, cell-based. Particulars: read-out: Activity. (In general: Tetrazolium dyes change colour on reduction, which living cells bring about.)
For a further data set, the target named is T1, Prostaglandin E synthase (Homo sapiens, UniProt O14684).
T1 sequence (O14684 whole entry): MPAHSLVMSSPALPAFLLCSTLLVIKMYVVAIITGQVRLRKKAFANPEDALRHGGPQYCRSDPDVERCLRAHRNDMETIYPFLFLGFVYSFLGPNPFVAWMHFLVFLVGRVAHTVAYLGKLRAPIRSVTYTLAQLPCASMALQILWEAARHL
The data set is described as follows: Inhibition of mPGES1 in human A549 cells assessed as reduction in PGE2 production. It counts as cell-based.

Data set [4] addresses T2, Polyunsaturated fatty acid 5-lipoxygenase (Homo sapiens) (UniProt P09917).
T2 sequence (whole entry): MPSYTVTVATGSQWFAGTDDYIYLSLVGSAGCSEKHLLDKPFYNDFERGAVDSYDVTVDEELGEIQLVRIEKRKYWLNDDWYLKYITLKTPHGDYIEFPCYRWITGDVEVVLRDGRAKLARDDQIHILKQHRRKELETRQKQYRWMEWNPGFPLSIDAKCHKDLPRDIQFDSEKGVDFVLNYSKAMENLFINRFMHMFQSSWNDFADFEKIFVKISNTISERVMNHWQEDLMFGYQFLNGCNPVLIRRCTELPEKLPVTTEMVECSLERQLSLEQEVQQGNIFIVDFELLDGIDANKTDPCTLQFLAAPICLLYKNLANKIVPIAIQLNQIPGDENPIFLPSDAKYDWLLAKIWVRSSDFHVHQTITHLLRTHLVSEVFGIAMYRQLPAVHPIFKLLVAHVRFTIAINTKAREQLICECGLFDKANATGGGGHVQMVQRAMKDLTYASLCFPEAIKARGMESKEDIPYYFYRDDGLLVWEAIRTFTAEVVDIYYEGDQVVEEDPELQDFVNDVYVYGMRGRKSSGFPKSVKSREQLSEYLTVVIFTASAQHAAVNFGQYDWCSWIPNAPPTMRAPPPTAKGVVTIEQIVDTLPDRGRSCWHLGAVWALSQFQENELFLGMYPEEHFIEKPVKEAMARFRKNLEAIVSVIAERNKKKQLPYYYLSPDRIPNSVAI
The data set is described as follows: Inhibition of human recombinant 5-LOX expressed in Escherichia coli BL21 assessed as decrease in 5-HPETE production at 50 uM preincubated with enzyme followed by arachidonic acid substrate addition by UV-vis spectrophotometry.

Data set [5] deals with T3, Prostaglandin E synthase/G/H synthase 2 (Homo sapiens) (UniProt P35354+O14684). The data set is described as follows: Inhibition of COX-2/mPGES1 in human HeLa cells assessed as reduction in TNF-alpha induced PGE2 production at 5 uM preincubated for 15 mins followed by arachidonic acid addition for 15 mins by ELISA. It counts as cell-based. An outline of the steps:
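HeLa cells primed with TNF at 50 ng/ml to induce mPGES1, then exposed to compound for 15 min, then challenged with exogenous arachidonic acid for a further 15 min. PGE2 released into the culture supernatant was quantified by ELISA.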
On the technique in general: ELISA stands for enzyme-linked immunosorbent assay.

The target in data set [6] is T4, Polyunsaturated fatty acid 5-lipoxygenase (Homo sapiens, UniProt P09917).
T4 sequence (P09917 whole entry): T2 sequence (whole entry)
The data set is described as follows: Inhibition of human recombinant 5-LOX expressed in Escherichia coli BL21 assessed as decrease in 5-HPETE production preincubated with enzyme followed by arachidonic acid substrate addition by UV-vis spectrophotometry.

The target of data set [7] is T5, Prostaglandin E synthase (Homo sapiens) (UniProt O14684).
T5 sequence (whole entry): T1 sequence (O14684 whole entry)
The data set is described as follows: Inhibition of mPGES1 in human HeLa cells assessed as reduction in TNF-alpha induced PGE2 production at 5 uM preincubated for 2 hrs followed by TNF-alpha addition for 24 hrs by ELISA. It counts as cell-based. In a few lines: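 Read-out was PGE2 released into the HeLa culture supernatant, measured with an ELISA kit.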

Data set [8] deals with T3, Prostaglandin E synthase/G/H synthase 2 (Homo sapiens). The data set is described as follows: Inhibition of COX-2/mPGES1 in human HeLa cells assessed as reduction in TNF-alpha induced PGE2 production at 5 uM after 15 mins followed by ELISA. It counts as cell-based. In a few lines: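 TNF-treated HeLa cells were exposed to compound for 15 min without added arachidonic acid. PGE2 released into the culture supernatant was measured by ELISA.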

The target in data set [9] is Prostaglandin G/H synthase 1 (Homo sapiens, UniProt P23219). The data set is described as follows: Inhibition of COX-1 (unknown origin).
Prostaglandin G/H synthase 1, sequence (P23219 whole entry): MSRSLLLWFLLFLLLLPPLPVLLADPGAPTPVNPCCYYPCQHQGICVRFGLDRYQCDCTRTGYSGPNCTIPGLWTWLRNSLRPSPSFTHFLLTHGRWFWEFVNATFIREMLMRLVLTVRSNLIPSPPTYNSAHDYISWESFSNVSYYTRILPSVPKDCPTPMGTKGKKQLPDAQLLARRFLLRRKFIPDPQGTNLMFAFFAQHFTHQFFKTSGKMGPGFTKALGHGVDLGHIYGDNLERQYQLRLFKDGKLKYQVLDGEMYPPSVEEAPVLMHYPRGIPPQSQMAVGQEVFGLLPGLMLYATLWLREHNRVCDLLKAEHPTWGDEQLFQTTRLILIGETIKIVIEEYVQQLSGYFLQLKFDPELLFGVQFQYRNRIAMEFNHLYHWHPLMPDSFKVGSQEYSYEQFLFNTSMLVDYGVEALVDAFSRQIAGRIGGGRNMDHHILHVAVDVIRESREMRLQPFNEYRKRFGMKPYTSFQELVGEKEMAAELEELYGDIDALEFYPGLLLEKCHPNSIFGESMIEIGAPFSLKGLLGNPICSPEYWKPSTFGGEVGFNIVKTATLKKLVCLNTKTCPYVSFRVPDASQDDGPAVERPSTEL

Activity calls are given as the source filed them. The rule behind the calls is not given here.

T3 sequence (P35354 whole entry, looked up, one chain of several): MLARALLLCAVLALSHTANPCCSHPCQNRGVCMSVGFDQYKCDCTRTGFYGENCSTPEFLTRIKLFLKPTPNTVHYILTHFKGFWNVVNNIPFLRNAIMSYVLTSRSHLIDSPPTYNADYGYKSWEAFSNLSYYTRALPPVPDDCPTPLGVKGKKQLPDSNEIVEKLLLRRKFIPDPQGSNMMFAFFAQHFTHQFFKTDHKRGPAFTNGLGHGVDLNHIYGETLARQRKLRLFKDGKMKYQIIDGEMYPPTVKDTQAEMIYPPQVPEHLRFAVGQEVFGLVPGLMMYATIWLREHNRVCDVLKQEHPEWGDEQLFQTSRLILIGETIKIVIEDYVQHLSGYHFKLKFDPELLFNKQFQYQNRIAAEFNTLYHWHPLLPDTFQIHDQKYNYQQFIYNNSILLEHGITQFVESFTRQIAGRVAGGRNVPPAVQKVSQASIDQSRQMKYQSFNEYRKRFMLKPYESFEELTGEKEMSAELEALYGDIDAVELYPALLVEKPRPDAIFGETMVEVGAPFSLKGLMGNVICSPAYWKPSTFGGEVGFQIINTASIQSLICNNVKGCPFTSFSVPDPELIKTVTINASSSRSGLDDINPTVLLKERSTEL

For the molecule `CC1(C)Cc2c(-c3ccccc3)c(-c3ccc(Cl)cc3)c(CC(=O)O)n2C1` [LICOFELONE], the inhibition result with HeLa [1] and with HeLa [2] was “Active” each time. For the same molecule, in data set [3], the viability at 24 h, 50 µM worked out at 85%. The EC50 on Prostaglandin E synthase was found to be 100 nM. For the same molecule, the inhibition in data set [4] worked out at 71%; in data set [5], 54.7%; in data set [7] it was 48%; in data set [8], 81%. Also, the values for the IC50 in data set [6] and in data set [9] were 500 nM and 800 nM, respectively.

Broadly, the inhibition is the relative decrease from the control value, in per cent. A word on the EC50: it is the concentration at which the effect is half-maximal. For orientation: IC50 means the point on the concentration scale where inhibition reaches its midpoint.
